Test results: PubChem BioAssay AID504383 (The Scripps Research Institute Molecular Screening Center, 2011)
Hit rate of the full screen: of about 2,500 compounds, about 1,200 (48%) were called active.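 The calls were made as follows: active = mean activation above the low control average plus 3 SD, as set in the primary screen (cut at about 12% in these data); inactive = the rest.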 So high a share suggests a set chosen from earlier hits. This is one part of the list.

Biological target: Troponin I, cardiac muscle (Homo sapiens) + Troponin T, cardiac muscle (Homo sapiens) + Troponin C, slow skeletal and cardiac muscles (Homo sapiens) (UniProt P19429+P45379+P63316)
Assay: cardiac RTF calcium sensitivity activators, confirmation, biochemical, IANBD-TnC fluorescence, triplicate (AID 504383);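 also: 0% = DMSO at 0.472 mM calcium and 100% = DMSO at 2.9 mM calcium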
Conditions: IANBD-labeled cardiac RTF, Ca2+ sensitivity fluorescence; at 7.2 µM; hits give high values; scaled from EC20 to saturating calcium; tested at EC20 calcium, 0.472 mM
How it was run: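 System: Labelled thin filament complex | Technique: Filament fluorescence intensity | Benchmarks: Low control EC20 calcium, high control EC100 calcium | Timing: 15 min at 25 °C | Compound dosing: One dose, 7.2 µM nominal | Probe or stimulus: Ca2+ 0.472 mM, EC20 level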

activation, active:
COc1ccc2c(c1)cc(C(=O)N[C@@H](CCSC)C(=O)N1CCC[C@H]1C(=O)O)n2C 20.4%
CC(C(=O)O)N1C(=O)/C(=C/c2cccn2C)SC1=S (stereo not given) 23.1%
C#CCN1c2ccccc2Sc2cccnc21 13.6%
CCOC(=O)c1cnc2ccccc2c1Nc1ccc(C(=O)O)cc1 161%
COc1ccccc1C(=O)Nc1ccc(OC(C)C(=O)N2CCOCC2)cc1 (stereo not given) 2020%
COCCN(C(=O)CN1CCCc2ccccc21)c1c(N)n(Cc2ccccc2)c(=O)[nH]c1=O 18.8%
O=[N+]([O-])c1ccc(NN=Cc2cccc3ccccc23)nc1 31.4%
COc1ccc(C2C(C(=O)c3cccs3)=C(O)C(=O)N2c2nncs2)cc1 (stereo not given) 20.1%
CN1CC=C2C(C#N)=C(N)C(C#N)(C#N)[C@H](c3cccs3)[C@H]2C1 13.3%
O=C(N/N=C/c1ccc2c(c1)OCO2)/C(=C/c1ccc2c(c1)OCO2)NC(=O)c1ccccc1 11.7%
CCOc1cc(N2CCOCC2)c(OCC)cc1NC(=O)CCS(=O)(=O)c1ccc(Cl)cc1 72%
O=C1CCc2cc(S(=O)(=O)NC3CCCCC3)ccc2N1 12.4%
O=S(=O)(c1ccc(NC(=S)Nc2ccccc2)cc1)N1CCOCC1 24.5%
Cc1ccccc1-c1noc(-c2cccs2)n1 24.3%
Nc1ccc2cc3[nH]c4cc(N)ccc4c3nc2c1 13.7%
O=C(C1=NN(c2ccccc2)C2C(=O)N(c3cccc(Cl)c3)C(=O)C12)c1ccccc1 (stereo not given) 35.7%
COc1ccc(CN2CNc3c(c(=O)n(C)c(=O)n3C)C2)cc1 14.9%
NS(=O)(=O)c1ccc(N2N=C(c3ccccc3)CC2c2ccccc2)cc1 (stereo not given) 31%
COc1cc(C2C3CN(C)CC=C3C(C#N)=C(N)C2(C#N)C#N)ccc1OC(C)C (stereo not given) 49.2%
COc1cc(/C=C2/SC(=S)N(Cc3ccccc3)C2=O)cc(Cl)c1O 5470%
COc1ccc2cc(C(=O)N/N=C/c3sc4ccccc4c3O)ccc2c1 277%
Cc1ccc[n+](-c2nc([O-])sc2C=O)c1 64.2%
O=C(COc1ccc(Cl)cc1[N+](=O)[O-])N1CCCCC1 48.7%
N#CC1=C(N)OC2=C(CC/C2=C\c2ccccc2)C1c1ccccc1 (stereo not given) 36.3%
N#CC1=C(N)Oc2ccc3ccc(O)cc3c2C1c1ccsc1 (stereo not given) 31.6%
O=C1/C(=C\c2c(NCCOCCO)nc3ccccn3c2=O)SC(=S)N1Cc1ccco1 92.6%
CCSC1=NSC2=NC(=O)/C(=C\c3coc4ccccc4c3=O)C(=N)N12 74.7%
COc1cc(/C=N/NC(=O)c2cc(-c3ccccc3Cl)nc3ccccc23)cc(OC)c1O 15.8%
COc1ccc(C2C(C(C)=O)=C(C)N=c3s/c(=C\c4cc(C)n(C)c4C)c(=O)n32)c(OC)c1 (stereo not given) 15%
O=C(C1=C(O)C(=O)N(CCN2CCOCC2)C1c1ccc([N+](=O)[O-])cc1)c1cccs1 (stereo not given) 188%
CCSC1=N/C(=C\C=C2/Oc3ccccc3N2CC)C(=O)S1 31.9%
Cc1ccc(S(=O)(=O)c2cccc(S(=O)(=O)N3CCOCC3)c2)cc1S(=O)(=O)N1CCOCC1 20.6%
COc1cc(-c2c(-c3ccc4c(c3)OCO4)noc2C)ccc1F 37.8%
Cc1cccc(C)c1OCC(C)N (stereo not given) 15.2%
CCOc1ccccc1N1CCN(CC(=O)c2c(N)n(C)c(=O)n(C)c2=O)CC1 14.9%
CC(=O)C1=C(C)N(CC2CC2)C(=O)N[C@H]1c1ccc(Br)cc1 102%
O=C(COC(=O)c1ccc(O)cc1)Nc1ccc2c(c1)OCCO2 78.5%
COCCn1c(SCC(=O)Nc2ccc(NC(=O)c3ccco3)c(OC)c2)nc2ccccc2c1=O 14.4%
COc1cccc(/C=N/Nc2nnc3c(n2)[nH]c2ccccc23)c1OC 13.1%
CC(=O)Oc1ccc2c(c1)Oc1cc(OC(C)=O)ccc1C21OC(=O)c2ccccc21 49.7%
COc1ccc(N2CC(C(=O)Nc3nc(-c4ccccc4)c(C(C)=O)s3)CC2=O)c(OC)c1 (stereo not given) 12.4%
CCN1/C(=C/c2ccc3cc(C)ccc3[n+]2CC)Sc2ccccc21 68.1%
CC(OC(=O)/C(C#N)=C/c1ccc(N(C)C)cc1)C(=O)N(C)Cc1ccccc1 (stereo not given) 18.4%
O=C(NCc1nnc(SCC(=O)N2CCCCCC2)o1)c1ccco1 28.5%
Oc1ccc(-c2c(C3=CCCCC3)sc3ccccc23)cc1 125%
Cc1ccc2nc(/C(C#N)=C\c3ccc(N4CCOCC4)o3)[nH]c2c1 44.2%

activation, inactive:
CN(C)CCOc1ccccc1C(C)(C)C 4.26%
Cc1oc(-c2ccccc2Cl)nc1CSc1nc2c(c(=O)[nH]1)CCC2 6.98%
CCOC(=O)C1CCCN(C2=NC(=O)/C(=C/c3ccc(O)c(OC)c3)S2)C1 (stereo not given) -0.88%
CCNc1nc(SCC(N)=O)nc2sc3c(c12)CCN(C)C3 6.59%
CSc1nc2c(c(=O)[nH]c(=O)n2C)n1CCCc1ccccc1 3.83%
COc1ccc(/C=C/C(=O)c2nc3ccccc3n2CC(=O)c2ccc(OC)cc2)cc1 -1.84%
Cc1c(Br)c(C(=O)N2CCc3ccccc32)nn1C 3.1%
O=c1[nH]ncc2c3ccccc3n(Cc3cccc(Cl)c3)c12 -2.41%
C=C[C@@](C)(O)CC[C@@H]1[C@@]2(C)CCCC(C)(C)[C@@H]2CC[C@@]1(C)O 6.12%
Cc1cc(C)n(-c2ccc([N+](=O)[O-])cc2-c2nn[nH]n2)n1 7.13%
CN(C)c1ccc(/C=C(/C#N)C(=O)Nc2nc3c(s2)CCN(Cc2ccccc2)C3)cc1 10.5%
O=C(CSc1ccc(-c2cccs2)nn1)N1CCCCC1 0.96%
Cc1ccccc1C(=O)NCCCc1ccccc1 0.23%
CCNC(=S)NNC(=O)CCn1cc(C)cn1 6.76%
COc1ccc(/C=C2\SC(=O)NC2=S)cc1OC 7.81%
Cc1c(C(=O)NC2CC2)oc2ccccc12 7.6%
Cc1ccccc1C(=O)c1cccn1CC(=O)NCCCN1CC(C)CC(C)C1 (stereo not given) 5.75%
CC(=O)Nc1ccc(S(=O)(=O)NCCC(=O)OCC(=O)c2cc(C)ccc2C)cc1 10.1%
CCCN1CC=C2C(C#N)=C(N)C(C#N)(C#N)C(c3cccc(OC)c3OC)C2C1 (stereo not given) 0.08%
O=C(CN1CCN(c2ccccc2)CC1)Nc1cccc(C(F)(F)F)c1 5.41%
CCCN1C(=O)/C(=C/C=C2\N(CC)c3ccccc3C2(C)C)SC1=S 3.85%
Cc1nc(NC(=O)C(Cl)Cl)sc1C(=O)N(C)C 8.86%
COc1cccc(/C=C(/C#N)c2nc3ccccc3[nH]2)c1OC(C)C(=O)O (stereo not given) 5.66%
CSc1nc(C)nc(N/C=C(\C#N)S(=O)(=O)c2ccccc2Cl)n1 6.97%
CC(=O)c1cc2c(cc1N/C(=N/S(=O)(=O)c1ccc(Br)cc1)c1ccccc1)OCO2 5.61%
CCN(CC)c1ccc2cc(C(=O)Nc3ccccn3)c(=O)oc2c1 7.83%
CC(C)C(=O)COc1c2occc2cc2ccc(=O)oc12 1.65%
N#Cc1cc(C(=O)c2cc(F)ccc2O)cn(-c2nccs2)c1=O 9.61%
Cc1oc2c(cc(NS(=O)(=O)c3ccc(C(C)C)cc3)c3ccccc32)c1C(=O)O 9.7%
Nc1ccc2c3c(cccc13)C(=O)N(c1ccccc1)C2=O 10.9%
Cc1ccc(C(C(=O)NC2CCCC2)N(C(=O)Cc2cccs2)c2cccc(C)c2C)o1 (stereo not given) 7.72%
CC1CC(C)(C)NC(=S)N1CCCC(=O)Nc1ccccc1F (stereo not given) -0.32%
O=S(=O)([N-]c1nc2ccccc2nc1-[n+]1ccc(-c2ccncc2)cc1)c1ccccc1 4.89%
CC(C)(C)NC(=O)CSc1nnc(-c2ccccn2)n1-c1ccccc1 6.6%
COC(=O)C1=C(C(=O)c2ccc(C)cc2)C(c2ccc(OC)c(OC)c2)n2nnnc2N1 (stereo not given) 9.37%
Oc1ccccc1C=NN=Cc1c(O)ccc2ccccc12 6.43%
CCOC(=O)C1CCCN(C(=O)C2c3ccccc3Oc3ccccc32)C1 (stereo not given) -3.14%
Cc1cc(C)c[n+](-c2[nH]c(=O)sc2/C=N/NC([S-])=Nc2ccccc2)c1 -0.42%
CCCN1CC=C2C(C#N)=C(N)C(C#N)(C#N)C(c3cc(OC)ccc3OC)C2C1 (stereo not given) 2.79%
O=C(NCCCN1CCOCC1)C(=O)NCc1ccco1 9.34%
COc1cccc(N=C2NC(=O)/C(=C/c3cc([N+](=O)[O-])ccc3O)S2)c1 9.82%
Cc1ccc(/C=C2/NC(=O)N(Cc3ccccc3F)C2=O)s1 7.33%
CC1CCCCC1NS(=O)(=O)CCNC(=O)c1ccccc1 (stereo not given) 1.54%
C/C(=N/NC(=O)CNC(=O)Cc1ccccc1)c1ccco1 5.62%
Cc1ccc(NC(=O)c2cc(S(=O)(=O)N3CCCCC3)ccc2N2CCOCC2)cc1S(=O)(=O)N(C)C 7.6%
CC1CN(CCCCOc2ccc3ccccc3c2)CC(C)O1 (stereo not given) 7.54%
O=c1cc(-c2ccccc2)oc2ccc(Br)cc12 6.06%
Cc1cc(Br)ccc1SCC(=O)OCC(=O)Nc1ccccc1C#N 9.13%
O=C(NCC(=O)N1CCN(c2ncccn2)CC1)c1ccccc1OC(F)F 0.94%
